How the values were obtained:
Type in all cases: functional
Cancer cell lines [1] = experiment: Ratio of 5-FU GI50 to compound GI50 for human CNS cancer cells
Procedure, shortened: (§1)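 Compounds passing the NCI single-dose primary screen were retested across the 60 human tumour cell lines (nine subpanels) over a 5-log dose range. GI50, TGI and LC50 were recorded for each cell line, with 5-fluorouracil run as the reference drug. Subpanel values for compound and 5-FU were then compared.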

Cancer cell lines [2] = experiment: Ratio of 5-FU TGI to compound TGI for human non-small cell lung cancer cells
Cancer cell lines [3] = experiment: Ratio of 5-FU TGI to compound TGI for human renal cancer cells
Cancer cell lines [4] = experiment: Ratio of 5-FU LC50 to compound LC50 for human ovarian cancer cells; procedure, shortened: as §1
Cancer cell lines [5] = experiment: Ratio of 5-FU GI50 to compound GI50 for human prostate cancer cells; procedure, shortened: as §1
Cancer cell lines [6] = experiment: Ratio of 5-FU LC50 to compound LC50 for human colon cancer cells; procedure, shortened: as §1
Cancer cell lines [7] = experiment: Ratio of 5-FU GI50 to compound GI50 for human colon cancer cells; procedure, shortened: as §1
Melanoma cell = experiment: Ratio of 5-FU TGI to compound TGI for human melanoma cells
Cancer cell lines [8] = experiment: Ratio of 5-FU TGI to compound TGI for human colon cancer cells
Cancer cell lines [9] = experiment: Ratio of 5-FU LC50 to compound LC50 for human renal cancer cells; procedure, shortened: as §1
Cancer cell lines [10] = experiment: Ratio of 5-FU TGI to compound TGI for human CNS cancer cells

Row | SMILES | RatioGI50 (Cancer cell lines [1]) | Ratio (Cancer cell lines [2]) | Ratio (Cancer cell lines [3]) | RatioLC50 (Cancer cell lines [4]) | RatioGI50 (Cancer cell lines [5]) | RatioLC50 (Cancer cell lines [6]) | RatioGI50 (Cancer cell lines [7]) | Ratio (Melanoma cell) | Ratio (Cancer cell lines [8]) | RatioLC50 (Cancer cell lines [9]) | Ratio (Cancer cell lines [10])
1 | COc1cc(/C=C2\CCCC3=C(c4cc(OC)c(OC)c(OC)c4)Nc4ccccc4N=C32)cc(OC)c1OC | 11 | 11 | 11 | 11 | 11 | 11 | 11 | 11 | 11 | 11 | 11
2 | COc1cc(/C=C2\CCCc3c2nc(N)nc3-c2cc(OC)c(OC)c(OC)c2)cc(OC)c1OC | 15 | 15 | 15 | 15 | 15 | 15 | 15 | 15 | 15 | 15 | 15
3 | COc1cc(/C=C2\CCCc3c2nc(C)nc3-c2cc(OC)c(OC)c(OC)c2)cc(OC)c1OC | 15 | 15 | 15 | 15 | 15 | 15 | 15 | 15 | 15 | 15 | 15
